Experimental data reported in publication PMC9007260 (Russian Journal of Organic Chemistry, 2022).
Marks after values point to notes of the source that are not given here.

Key:
[1] = test system: coagulation in hemostasis; assay: Anticoagulant activity, activated partial thromboplastin time; format: biochemical; conditions: value (range), n = 6
Outline: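 APTT was measured turbidimetrically on a hemocoagulometer using centrifuged citrated blood. Change is given as percent of control with a range in parentheses, n = 6. Significance was tested against control and reference drugs at p ≤ 0.05 or p ≤ 0.001.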

[2] = test system: collagen-induced platelet aggregation; assay: Collagen-induced platelet aggregation; format: cell-based
Outline: (§1)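 Citrated blood was centrifuged, and platelet aggregation was recorded on an aggregometer using a published method. Collagen induced the latent period; ADP induced maximum amplitude and aggregation rate. Changes are given as percent of control, n = 6. Significance was tested against control and reference drugs at p ≤ 0.05 or p ≤ 0.001.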

[3] = test system: ADP-induced platelet aggregation; assay: ADP-induced platelet aggregation; format: cell-based; conditions: pro-aggregation activity versus etamsylate
Outline: as §1

Molecule	APTT (activated partial thromboplastin time) [1]	Effect on latent period (in words) [2]	Platelet aggregation activity relative to etamsylate [3]
CC(=O)Oc1ccccc1C(=O)O [Acetylsalicylic acid, reference compound]	+1.1 (0.5–1.9)^e percent of control	–	–
C[N+](C)(C)CC(=O)NN=C1C(=O)N(CCn2cnc3c(N)ncnc32)c2ccccc21.[Cl-] [Compound 3a, 2-(2-{1-[2-(6-Amino-9H-purin-9-yl)ethyl]-2-oxo-2,3-dihydro-1H-indol-3-ylidene}hydrazinyl)-N,N,N-trimethyl-2-oxoethan-1-aminium chloride]	+3.7 (2.9–5.4)^e percent of control	–	–
Cc1ccc2c(c1)C(=NNC(=O)C[N+](C)(C)C)C(=O)N2CCn1cnc2c(N)ncnc21.[Cl-] [Compound 3b, 2-(2-{1-[2-(6-Amino-9H-purin-9-yl)ethyl]-5-methyl-2-oxo-2,3-dihydro-1H-indol-3-ylidene}hydrazinyl)-N,N,N-trimethyl-2-oxoethan-1-aminium chloride]	+6.5 (4.9–8.3)^c,e percent of control	–	–
CCc1ccc2c(c1)C(=NNC(=O)C[n+]1ccccc1)C(=O)N2CCn1cnc2c(N)ncnc21.[Cl-] [Compound 3c, 1-[2-(2-{1-[2-(6-Amino-9H-purin-9-yl)ethyl]-5-ethyl-2-oxo-2,3-dihydro-1H-indol-3-ylidene}hydrazinyl)-2-oxoethyl]pyridinium chloride]	+5.3 (4.1–9.6)^c,e percent of control	–	–
Cc1ccc2c(c1)C(=NNC(=O)C[n+]1cccc(C)c1C)C(=O)N2CCn1cnc2c(N)ncnc21.[Br-] [Compound 3d, 1-[2-(2-{1-[2-(6-Amino-9H-purin-9-yl)ethyl]-5-methyl-2-oxo-2,3-dihydro-1H-indol-3-ylidene}hydrazinyl)-2-oxoethyl]-2,3-dimethylpyridinium bromide]	+2.5 (1.8–4.3)^e percent of control	–	–
Cn1c(=O)c2c(ncn2CCN2C(=O)C(=NNC(=O)C[N+](C)(C)C)c3ccccc32)n(C)c1=O.[Cl-] [Compound 4a, 2-[2-(1-{2-[1,3-Dimethyl-2,6-dioxo-2,3-dihydro-1H-purin-7(6H)-yl]ethyl}-2-oxo-2,3-dihydro-1H-indol-3-ylidene)hydrazinyl]-N,N,N-trimethyl-2-oxoethan-1-aminium chloride]	+8.4 (7.3–10.4)^c,e percent of control	–	–
Cc1ccc2c(c1)C(=NNC(=O)C[N+](C)(C)C)C(=O)N2CCn1cnc2c1c(=O)n(C)c(=O)n2C.[Cl-] [Compound 4b, 2-[2-(1-{2-[1,3-Dimethyl-2,6-dioxo-2,3-dihydro-1H-purin-7(6H)-yl]ethyl}-5-methyl-2-oxo-2,3-dihydro-1H-indol-3-ylidene)hydrazinyl]-N,N,N-trimethyl-2-oxoethan-1-aminium chloride]	+7.3 (5.6–9.4)^c,e percent of control	without affecting the latent period	more than twofold
Sodium heparin [reference compound]	+20.3 (19.7–21.4)^d percent of control	–	–
